Source: ChEMBL document CHEMBL5712919, “ARID1A Mutations Promote P300-Dependent Endometrial Invasion through Super-Enhancer Hyperacetylation” (Cell Rep, 2020)
The source made the active and inactive calls. No cut-off for these calls is given here.

What was measured:
[1] = biological target: Histone acetyltransferase p300 (Homo sapiens) (UniProt Q09472); test: Inhibition of P300 in human 12Z cells assessed as reduction in H3K27ac expression at 0.01 to 100 uM for 24 hrs by western blot analysis; assay type: cell-based; settings: dose 0.01-100 µM
Chain of Histone acetyltransferase p300 (Homo sapiens) (Q09472 whole entry): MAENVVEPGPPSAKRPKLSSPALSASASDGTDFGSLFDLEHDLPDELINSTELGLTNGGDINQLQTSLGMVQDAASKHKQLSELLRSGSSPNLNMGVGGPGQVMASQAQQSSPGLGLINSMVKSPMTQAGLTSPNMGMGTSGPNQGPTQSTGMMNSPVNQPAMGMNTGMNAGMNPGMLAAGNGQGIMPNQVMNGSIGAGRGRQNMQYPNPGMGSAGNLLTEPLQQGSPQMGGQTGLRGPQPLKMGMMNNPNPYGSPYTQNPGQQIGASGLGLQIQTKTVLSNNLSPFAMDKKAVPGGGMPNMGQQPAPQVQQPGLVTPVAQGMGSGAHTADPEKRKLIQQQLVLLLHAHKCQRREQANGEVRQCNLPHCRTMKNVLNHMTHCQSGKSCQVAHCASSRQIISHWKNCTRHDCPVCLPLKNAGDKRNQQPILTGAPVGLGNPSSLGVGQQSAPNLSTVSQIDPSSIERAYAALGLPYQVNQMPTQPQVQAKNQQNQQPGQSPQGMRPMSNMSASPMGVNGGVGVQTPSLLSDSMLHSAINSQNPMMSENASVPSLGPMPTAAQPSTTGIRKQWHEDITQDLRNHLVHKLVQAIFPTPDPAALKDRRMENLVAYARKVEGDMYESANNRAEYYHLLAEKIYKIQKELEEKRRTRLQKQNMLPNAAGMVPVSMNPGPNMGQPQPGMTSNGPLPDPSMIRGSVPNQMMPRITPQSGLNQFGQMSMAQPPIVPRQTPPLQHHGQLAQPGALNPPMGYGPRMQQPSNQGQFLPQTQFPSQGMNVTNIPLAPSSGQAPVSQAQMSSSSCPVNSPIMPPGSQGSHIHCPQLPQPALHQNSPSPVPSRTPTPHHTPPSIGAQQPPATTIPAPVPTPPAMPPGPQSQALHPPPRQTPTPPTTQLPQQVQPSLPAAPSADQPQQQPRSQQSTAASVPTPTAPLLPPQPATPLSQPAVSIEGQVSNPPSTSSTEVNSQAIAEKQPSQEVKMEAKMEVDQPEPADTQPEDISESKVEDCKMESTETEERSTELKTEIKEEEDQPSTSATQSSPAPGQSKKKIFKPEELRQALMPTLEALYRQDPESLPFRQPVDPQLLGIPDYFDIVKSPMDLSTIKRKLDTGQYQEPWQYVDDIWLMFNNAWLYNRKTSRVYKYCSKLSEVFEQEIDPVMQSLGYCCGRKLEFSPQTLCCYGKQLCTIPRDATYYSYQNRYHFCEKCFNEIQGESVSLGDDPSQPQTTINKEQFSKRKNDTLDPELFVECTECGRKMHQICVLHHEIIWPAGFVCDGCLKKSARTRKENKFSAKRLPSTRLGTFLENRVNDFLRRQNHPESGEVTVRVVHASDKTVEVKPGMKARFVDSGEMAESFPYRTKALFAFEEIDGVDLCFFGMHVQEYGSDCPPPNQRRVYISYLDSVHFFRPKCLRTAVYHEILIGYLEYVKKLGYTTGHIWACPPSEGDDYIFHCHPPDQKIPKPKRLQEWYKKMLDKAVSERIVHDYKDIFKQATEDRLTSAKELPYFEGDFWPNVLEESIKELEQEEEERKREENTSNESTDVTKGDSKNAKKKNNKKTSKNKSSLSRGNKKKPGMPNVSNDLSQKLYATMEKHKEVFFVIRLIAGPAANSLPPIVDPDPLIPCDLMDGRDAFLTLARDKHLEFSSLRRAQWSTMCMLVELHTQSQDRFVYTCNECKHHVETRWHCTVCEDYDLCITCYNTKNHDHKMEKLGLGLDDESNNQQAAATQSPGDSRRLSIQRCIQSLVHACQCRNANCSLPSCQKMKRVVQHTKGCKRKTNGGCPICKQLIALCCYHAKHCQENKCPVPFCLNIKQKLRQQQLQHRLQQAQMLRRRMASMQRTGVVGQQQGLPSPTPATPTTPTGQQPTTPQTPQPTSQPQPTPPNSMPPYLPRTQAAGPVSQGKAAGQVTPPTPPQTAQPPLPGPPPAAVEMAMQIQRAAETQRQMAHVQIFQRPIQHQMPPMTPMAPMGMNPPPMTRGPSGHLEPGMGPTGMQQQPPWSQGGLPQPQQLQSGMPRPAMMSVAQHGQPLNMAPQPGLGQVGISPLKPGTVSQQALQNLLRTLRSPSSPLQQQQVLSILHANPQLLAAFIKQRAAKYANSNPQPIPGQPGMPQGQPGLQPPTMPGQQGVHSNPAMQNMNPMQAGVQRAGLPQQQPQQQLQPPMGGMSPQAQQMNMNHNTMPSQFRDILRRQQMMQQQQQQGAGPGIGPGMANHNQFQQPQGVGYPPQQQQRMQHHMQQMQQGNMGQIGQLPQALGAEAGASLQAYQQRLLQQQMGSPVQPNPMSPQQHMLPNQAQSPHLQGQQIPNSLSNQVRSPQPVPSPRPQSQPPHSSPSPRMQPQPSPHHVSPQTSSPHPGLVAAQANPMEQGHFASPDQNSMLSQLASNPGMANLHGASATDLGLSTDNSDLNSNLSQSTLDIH
Outline: (§1)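 Histones were acid-extracted from A-485-treated 12Z cells with 0.2 N HCl in the presence of sodium butyrate. Extracts were run on a 15% SDS-PAGE gel and blotted with H3K27ac (1:1,000) and total H3 (1:2,000) antibodies, with IRDye 800CW secondary and fluorescence imaging.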

[2] = Cytotoxicity against human 12Z cells assessed as reduction in cell viability after 6 days by crystal violet staining based assay; assay type: toxicity
Outline: (§2)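 12Z cells seeded at 100 cells/well and, after 24 h, treated with A-485 from 10 nM to 100 μM. After 6 days, colonies stained with crystal violet and counted.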

[3] = Cytotoxicity against human 12Z cells transfected with control shRNA assessed as reduction in cell viability after 6 days by crystal violet staining based assay; assay type: toxicity; outline: as §2
[4] = Cytotoxicity against human 12Z cells transfected with shARID1A assessed as reduction in cell viability after 6 days by crystal violet staining based assay; assay type: functional; settings: 144 h; outline: as §2
12Z [5] = test: Inhibition of cell invasion in human 12Z cells transfected with shARID1A at 10 to 100 nM after 24 hrs by transwell invasion assay; assay type: functional, cell-based; settings: dose 10-100 nM
Outline: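 12Z cells were siRNA-transfected and drug added 24 h later. At 48 h, 30,000 cells in 0.3 mg/mL Matrigel were seeded on Matrigel-coated 8 μm transwells, with serum-free medium on top and 5% FBS medium below, drug in both chambers. After 16 hr, cells were stained with calcein-AM, unmigrated cells were removed, and five fields/well were imaged and counted.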

12Z [6] = test: Inhibition of cell migration in human 12Z cells transfected with shARID1A at 31 to 316 nM after 24 hrs by Matrigel based analysis; assay type: functional; settings: dose 31-316 nM, in the assay text read “culture-insert gap assay” for “Matrigel based analysis”
Outline: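 12Z cells (4,000/well) in 4-well culture inserts were transduced with control or shARID1A lentivirus (MOI 100). Serum-free medium with drug or vehicle was added after 24 hr, and inserts were removed at 16 hr. Front distances at 16 points were imaged at 0 and 24 hr, and migration was taken as the 0 h minus 24 h mean distance.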

12Z [7] = test: Induction of anchorage-dependent cell death in human 12Z cells assessed as increase in caspase3/7 level at 100 nM after 24 hrs by caspase-Glo 3/7 assay; assay type: functional, cell-based
Outline: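 The Caspase-Glo 3/7 assay was run in suspension. siRNA-transfected 12Z cells (48 hr), drug-treated for 24 hr, were seeded at 10,000 cells/well on cell-repellent plates in serum-free DMEM/F12 with A-485 or vehicle. After 24 hr, Caspase-Glo reagent was added 1:1 and incubated 1 hr at 37°C before reading luminescence.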

12Z [8] = test: Induction of cell death in human 12Z cells transfected with shARID1A assessed as increase in ratio of dead to live cells at 100 nM after 16 hrs by Matrigel based analysis; assay type: functional
Outline: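 12Z cells were siRNA-transfected and drug-treated 24 h post-transfection. At 48 h, 10,000 cells in 0.3 mg/mL Matrigel were seeded on Matrigel-coated wells in serum-free medium with 100 nM A-485 or vehicle.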

[9] = biological target: Histone acetyltransferase p300 (Homo sapiens) (UniProt Q09472); test: Inhibition of P300 in human 12Z cells assessed as reduction in H3K27ac expression at 316 nM for 24 hrs by western blot analysis; assay type: cell-based; outline: as §1
[10] = Cytotoxicity against human 12Z cells assessed as reduction in cell viability after 72 hrs at 0.01 to 100 uM by calcein-AM stainig based fluorescence assay; assay type: toxicity; settings: dose 0.01-100 µM
Outline: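 12Z cells seeded at 4,000 cells/well, transfected 24 h later, then drug-treated 24 h after transfection for 48–72 hr. Viable cells were read after 1 h with 2 μg/mL calcein-AM as fluorescence.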

[11] = Cytotoxicity against human 12Z cells transfected with control shRNA assessed as reduction in cell viability at 0.01 to 100 uM after 72 hrs by crystal violet staining fluorescence assay; assay type: toxicity, cell-based; settings: dose 0.01-100 µM
12Z [12] = test: Growth inhibition of human 12Z cells transfected with shARID1A assessed as reduction in cell viability at 0.01 to 100 uM after 72 hrs by crystal violet staining fluorescence assay; assay type: functional, cell-based; settings: dose 0.01-100 µM
[13] = biological target: Histone acetyltransferase p300 (Homo sapiens) (UniProt Q09472); test: Inhibition of P300 in human 12Z cells transfected with shARID1A assessed as affected in H3K27ac expression at 1 uM for 24 hrs by CUT and run analysis; assay type: cell-based
[14] = biological target: Histone acetyltransferase p300 (Homo sapiens) (UniProt Q09472); test: Inhibition of P300 in human 12Z cells transfected with shARID1A assessed as decrease in SERPINE1 RNA expression at 100 nM by RNA-seq analysis; assay type: cell-based
[15] = biological target: Histone acetyltransferase p300 (Homo sapiens) (UniProt Q09472); test: Inhibition of P300 in human 12Z cells transfected with shARID1A assessed as decrease in SERPINE1 RNA expression at 100 nM for 24 hrs by Western blot analysis; assay type: cell-based

## CNC(=O)Nc1ccc2c(c1)CC[C@@]21OC(=O)N(CC(=O)N(Cc2ccc(F)cc2)[C@@H](C)C(F)(F)F)C1=O [A-485]
[1]
  inhibition: Active
[2]
  IC50 at 6 days: 3.32 µM
[3]
  IC50 at 6 days: 3.61 µM
[4]
  IC50: 5.35 µM
12Z [5]
  inhibition: Active
12Z [6]
  inhibition: Active
12Z [7]
  Activity: Active
12Z [8]
  Activity: Active
[9]
  inhibition: Active
[10]
  Activity: Toxic
[11]
  Activity: Toxic
12Z [12]
  growth inhibition (GI): Active
[13]
  inhibition: Active
[14]
  inhibition: Active
[15]
  inhibition: Active
